Assay outcomes (PubChem)
This is a sample that favours compounds with a hit; in the whole collection about 2.5% have one here.
TRPC4 block: inhibitors of mouse TRPC4 channel, primary screen, Fluo4 calcium, HEK293 TRPC4beta/mu-opioid cells; DAMGO-evoked Fluo4 calcium flux; active compounds read low; B-score at 10 µM; 300,000 tested, 0.39% active; AID 2247, 2010;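 active means B-score over 3 SD under the library average, no early fluorescence shift, positive overall ratio signal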
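test system = HEK293 cells with stable TRPC4beta plus mu-opioid receptor expression | detection = Fluo4 Ca2+ flux fluorescence | read-out = integrated fluorescence ratio relative to baseline, converted to per-well B score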
TRPC6 inhibitor: mouse TRPC6 channel inhibitors, primary screen, cell-based, HEK293, membrane potential dye. Short transient receptor potential channel 6 (Mus musculus), Q61143. ACh-evoked depolarization; active compounds read low. B-score at 10 µM. 310,000 tested, 1.1% active. AID 2553, 2010;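 active means B-score under library mean minus 3 SD, initial fluorescence not abnormally high, positive integrated signal ratio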;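 further: B-score derived from integrated fluorescence ratio over the kinetic read; more negative B-score means stronger inhibition of depolarization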
TRPC6 activator: mouse TRPC6 channel activators, primary screen, cell-based, HEK293, membrane potential dye. AID 2550, 2010. HEK293-TRPC6 membrane potential dye fluorescence; active compounds read high. 310,000 tested, 0.13% active. B-score at 10 µM. Short transient receptor potential channel 6 (Mus musculus), Q61143;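 active means B-score of the integrated fluorescence ratio above library mean plus 3 SD, and starting fluorescence ratio within library mean plus 5 SD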;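 further: higher score means more depolarization so channel activation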
DSG3 Ab inh: inhibitors of pemphigus antibody binding to DSG3, primary screen, biochemical, bead-based, flow cytometry, scFv-GFP. DSG3-coupled beads, scFv-anti-DSG3-GFP binding; active compounds read low. binding (percent of control), % at 10 µM. 310,000 tested, 0.48% active;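 active means binding more than 3 SD below its plate's average and above zero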;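 further: hits lower antibody fragment binding to DSG3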
Target sequence (P32926 whole entry, looked up, the tested form may be a part): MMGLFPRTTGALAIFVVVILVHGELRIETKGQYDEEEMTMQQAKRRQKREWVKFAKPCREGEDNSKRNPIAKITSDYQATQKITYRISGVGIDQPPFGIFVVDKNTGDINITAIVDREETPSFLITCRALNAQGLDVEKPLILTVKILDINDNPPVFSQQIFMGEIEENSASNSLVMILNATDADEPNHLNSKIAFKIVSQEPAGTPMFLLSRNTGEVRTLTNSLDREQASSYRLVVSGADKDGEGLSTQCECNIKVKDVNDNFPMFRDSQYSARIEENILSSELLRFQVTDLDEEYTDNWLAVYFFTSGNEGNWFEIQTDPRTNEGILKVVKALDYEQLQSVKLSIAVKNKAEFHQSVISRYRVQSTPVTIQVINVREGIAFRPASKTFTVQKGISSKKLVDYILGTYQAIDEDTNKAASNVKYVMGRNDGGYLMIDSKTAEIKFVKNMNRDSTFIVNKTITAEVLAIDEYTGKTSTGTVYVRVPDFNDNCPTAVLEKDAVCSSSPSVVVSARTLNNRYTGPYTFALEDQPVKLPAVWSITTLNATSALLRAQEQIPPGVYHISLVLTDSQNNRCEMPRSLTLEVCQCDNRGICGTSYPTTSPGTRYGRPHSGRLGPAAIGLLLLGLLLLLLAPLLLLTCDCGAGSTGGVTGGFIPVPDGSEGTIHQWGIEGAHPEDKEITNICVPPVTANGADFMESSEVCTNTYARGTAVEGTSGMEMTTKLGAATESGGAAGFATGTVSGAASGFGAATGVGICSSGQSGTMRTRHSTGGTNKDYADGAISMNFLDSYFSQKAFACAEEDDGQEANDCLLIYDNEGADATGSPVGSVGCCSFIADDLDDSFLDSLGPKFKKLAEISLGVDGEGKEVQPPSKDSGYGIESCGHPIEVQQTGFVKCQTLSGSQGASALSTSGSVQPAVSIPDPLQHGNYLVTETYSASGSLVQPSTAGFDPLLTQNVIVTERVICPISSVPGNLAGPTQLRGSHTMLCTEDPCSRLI
TRPC4 PAM: positive allosteric modulators of TRPC4, primary screen, cell-based, mouse TRPC4beta, HEK293 mu-opioid, Fluo-4 calcium. Short transient receptor potential channel 4 (Mus musculus), Q9QUQ5. DAMGO EC20, Fluo-4 Ca2+ flux; active compounds read high. B-score at 10 µM. 310,000 tested, 0.42% active. AID 2227, 2009;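 active means B-score of calcium response area above 5 SD of library B-scores, with initial fluorescence ratio within 5 SD of library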
TRPC4 act: activators of mouse TRPC4 channel, primary screen, Fluo4 calcium, HEK293 TRPC4beta/mu-opioid cells. Fluo4 calcium fluorescence; active compounds read high. B-score at 10 µM. 310,000 tested, 0.49% active. AID 2237, 2010;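 active means B-score above 5 SD of library B-scores, and initial fluorescence ratio not above library mean plus 5 SD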;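 further: positive B-score marks a calcium rise read as TRPC4 activation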
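Incubation: 45 min room-temperature Fluo4 loading, 110 s read / System: HEK293 cells stably co-expressing mouse TRPC4beta and mu-opioid receptor / Signal: Fluo4 fluorescence, kinetic / Control set: buffer (low) and maximal DAMGO (high) / Measure: integrated baseline-normalised fluorescence ratio, converted to per-well B score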
TRPC4 spec 2: second check of whether TRPC6 inhibitors also affect mouse TRPC4; shares compounds with TRPC6 inhibitor; HEK293 TRPC4/MOR, membrane potential dye fluorescence; channel activated by saturating DAMGO dose; inhibition, % at 10 µM; 920 tested, 42% active;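 active means compounds whose fluorescence signal differed from control wells by over 3 SD, either direction, in both duplicate plates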
TRPC4 spec: mouse TRPC4 modulation by TRPC6 hits, confirmation, selectivity assay for TRPC6 inhibitor project, cell-based, HEK293 TRPC4/mu-opioid, membrane potential dye. AID 2777, 2010. shares compounds with TRPC6 inhibitor. activity change, negative = inhibition, % at 10 µM. 920 tested, 61% active. membrane potential fluorescence;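 active means rise or fall in signal beyond 3 SD of buffer-only wells in both replicate plates, either sign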;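 further: integrated kinetic ratio of fluorescence range over baseline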
HEK293 MPD ctr 2-1: nonspecific membrane potential effects, parental HEK293, confirmation, counter-screen for TRPC6 inhibitor project, cell-based, second counter screen. parental HEK293 membrane potential dye fluorescence; maximal acetylcholine challenge after compound addition. 920 tested, 31% active. shares compounds with TRPC6 inhibitor. signal change vs control, % at 10 µM. AID 2779, 2010;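 active means membrane potential signal moving either way by over 3 SD of the maximum-effect control, in both duplicate plates, meaning non-specific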
HEK293 MPD ctr-1: membrane potential modulation in parental HEK293, confirmation, counter-screen for TRPC6 inhibitor project, cell-based; shares compounds with TRPC6 inhibitor; parental HEK293 membrane potential dye fluorescence; membrane potential signal change, % at 10 µM; 920 tested, 60% active;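 active means membrane potential signal shifting up or down by more than 3 SD of buffer-only wells, on both duplicate plates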
HEK293 MPD ctr-2: parental HEK293 membrane potential modulation, confirmation, counter-screen for TRPC6 modulator project, cell-based | membrane potential signal change, % at 10 µM | shares compounds with TRPC6 inhibitor | AID 488924, 2010 | membrane potential dye fluorescence | 2,400 tested, 51% active;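 active means membrane potential signal moves up or down beyond 5 SD from buffer-only wells, on both duplicate plates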
HEK293 MPD ctr 2-2: second counter-screen for TRPC6 modulators: effect in parental HEK293 cells; 2,400 tested, 14% active; shares compounds with TRPC6 inhibitor; membrane potential dye fluorescence; after compound, maximal acetylcholine stimulation; inhibition, % at 10 µM;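 active means membrane potential signal drops by more than 5 SD from the mean control signal, in both duplicate plates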
TRPC4/MOR mod: TRPC4 modulation by TRPC6 hit compounds, confirmation, selectivity assay for TRPC6 modulator project, cell-based, HEK293 TRPC4/mu-opioid, membrane potential dye, mouse; shares compounds with TRPC6 inhibitor; membrane potential fluorescence; percent change from control (negative = decrease, positive = increase), % at 10 µM; 2,400 tested, 69% active; AID 488927, 2010;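 active means membrane potential signal moved up or down beyond 5 SD of buffer control wells, in both duplicate plates, actives on both sides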
TRPC4 ctr inh 2: mouse TRPC4 off-target activity of TRPC6 modulators, second screen | inhibition, % at 10 µM | HEK293 TRPC4/mu-opioid, membrane potential dye fluorescence; stimulated with maximal-effect DAMGO | 2,400 tested, 55% active | shares compounds with TRPC6 inhibitor;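 active means drop in membrane potential signal beyond 5 SD of the control wells in both duplicate plates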;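 further: TRPC4 counter screen for TRPC6 hits run under conditions tuned for TRPC6 not TRPC4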
TRPC6 block conf: mouse TRPC6 channel inhibitors, confirmation, HEK293 cells, membrane potential dye, duplicate | shares compounds with TRPC6 inhibitor | ACh-evoked depolarization | inhibition, % at 10 µM | 3,300 tested, 43% active;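 active means fluorescence ratio falls more than 5 SD below the full-stimulation control mean, in both duplicate runs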;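 further: integrated fluorescence ratio of peak minus minimum over baseline after agonist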
TRPC6 act conf: mouse TRPC6 channel activators, confirmation, HEK293 cells, membrane potential dye, duplicate. shares compounds with TRPC6 inhibitor. HEK293-TRPC6 membrane potential dye fluorescence, FDSS. activation, % at 10 µM. 2,800 tested, 11% active;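 active means ratio signal rise beyond 5 SD above unstimulated control wells' mean, seen in both duplicate runs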
Numbers stand for hits; - = inactive; . = no result given.

SMILES	TRPC4 block	TRPC6 inhibitor	TRPC6 activator	DSG3 Ab inh	TRPC4 PAM	TRPC4 act	HEK293 MPD ctr-2	HEK293 MPD ctr 2-2	TRPC4/MOR mod	TRPC4 ctr inh 2	TRPC6 block conf	TRPC6 act conf	others
CCN(CC)c1cc(C)c2cc(NC(=O)CNC(C)=O)ccc2n1	-	-5.7	-	-	-	-	-161%	59%	-28%	38%	-	-
c1ccc2c(c1)CCN(c1ncnc3c1[nH]c1ccccc13)C2	-	-5.7	-	-	-	86	-	-	-	63%	-	-
Cc1ccc(C(OCCN(C)C)c2cccc(C(F)(F)F)c2)cc1 (configuration not stated)	-	-5.44	-	-	-	-	-	-	18.0%	37.5%	-	.
COC(=O)/C=C1\N/C(=N/c2nc(C)c3cc(OC)ccc3n2)NC1=O	-	-	-	-	-	-	.	.	.	.	.	.
CCOC(=O)c1c(NC(=O)CSc2nnc(C)c(=O)[nH]2)sc(C)c1-c1ccc(C)cc1	-	-	14	-	-	-	136%	-	36%	-	-	86%
CCCCc1c(C)nc2ccc(Br)cc2c1SC(N)N	.	.	.	-	.	.	.	.	.	.	.	.
COCCn1c(SCc2cccc(F)c2)nc2cc(C(=O)OC)ccc2c1=O	-	-	-	-	-	-	.	.	.	.	.	.
Cc1[nH]c2c(C)cccc2c1CCNS(=O)(=O)c1cccc([N+](=O)[O-])c1	-	-8.7	-	.	-	-	-100%	-	-26%	32%	-	-
Cc1ccc(S(=O)(=O)/C(C#N)=C/c2c(N3CCOCC3)nc3c(C)cccn3c2=O)cc1	-	-5.9	-	-	-	-	-	-	-10%	-	-	-
O=C(Nc1nnc(C2CC2)s1)c1n[nH]c(=O)c2ccccc12	-	-	-	-	-	-	.	.	.	.	.	.
COc1ccc(Nc2nc(N)c3ccccc3n2)c(OC)c1	-7	-10	-	-	-	-	-202%	86%	-42%	92%	90%	-
CC(C)NCc1cc(Br)ccc1OCc1ccccc1	-	-7.2	12	-	-	-	403%	-	96%	83%	81%	116%
COc1ccc(C(C)=O)cc1CSc1nnc2c(Cl)cc(Cl)cn12	-	-7	-	-	-	-	-342%	65%	-68%	72%	64%	-
O=C(c1cccc(C(F)(F)F)c1)N1CCN(CCc2ccccc2)CC1	-	-	-	-	-	-	.	.	.	.	.	.
CCCCCCc1ccc(N2C[C@H](CCCCC)[C@@H](CC(=O)NCc3ccc(OC)cc3)C2=O)cc1	-	-	17	-	-	-	472%	-	84%	-	-	95%
Fc1ccc(NC(=S)Nc2ccccc2OC(F)F)cc1Cl	-	-6.5	-	.	-	-	-	-	-	35%	-	-
CCc1ccc(O)c(CNCCNCc2cc(CC)ccc2O)c1	-	-	-	-	-	-	.	.	.	.	.	.
COC(=O)c1sccc1NC(=O)c1ccccc1F	-	-6.29	-	-	-	-	-	-	-	-	-	-
NC(=O)c1c(NC(=O)C2c3ccccc3Oc3ccccc32)sc2c1CCCCC2	-	-5.1	-	-	-	-	-	-	-	-	-	-
COc1ccc(N2C(=O)C(CC(N)=O)N(NC(=O)CCc3ccccc3)C2=O)cc1 (configuration not stated)	-	-	-	-	-	-	.	.	.	.	.	.
CC(=O)N1c2ccc(S(=O)(=O)N3CCCC(C(=O)N4CCCC(C)C4)C3)cc2CC1C (configuration not stated)	-	-	-	-	-	-	.	.	.	.	.	.
CCOC(=O)Cn1c(=O)cc(C)c2cccc(C)c21	-	-	-	-	-	-	.	.	.	.	.	.
COc1cc(NC(=S)NCCCN2CCOCC2)cc(OC)c1	-	-	-	.	-	-	.	.	.	.	.	.
